Assay results as given in ChEMBL document CHEMBL1157023, “Synthesis and antimicrobial activities of some new thiazole and pyrazole derivatives based on 4,5,6,7-tetrahydrobenzothiophene moiety” (2010).

Key:
Format in all cases: functional
[1] = system: Klebsiella pneumoniae; assay: Antimicrobial activity against Klebsiella pneumoniae at 2 mg/ml after 24 hrs by agar diffusion assay; settings: read-out: DIZ
Summary of the method: (§1)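 Bacterial strain grown on nutrient agar with test compound in DMSO, DMSO-only control plate for each organism, ampicillin 2 mg/ml as reference. Plates incubated 24 h in three replicate plates per compound. Activity read as inhibition zone diameter.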

[2] = system: Botrytis fabae; assay: Antifungal activity against Botrytis fabae at 2 mg/ml after 7 days by agar diffusion assay; settings: 168 h, read-out: DIZ
Summary of the method: (§2)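 Fungus grown on potato dextrose agar with test compound in DMSO, DMSO-only control plate for each organism. Plates incubated seven days in three replicate plates per compound. Activity read as inhibition zone diameter.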

[3] = system: Bacillus thuringiensis; assay: Antibacterial activity against Bacillus thuringiensis at 2 mg/ml after 24 hrs by agar diffusion assay; settings: read-out: DIZ; summary of the method: as §1
[4] = system: Fusarium oxysporum; assay: Antifungal activity against Fusarium oxysporum at 2 mg/ml after 7 days by agar diffusion assay; settings: 168 h, read-out: DIZ; summary of the method: as §2

SMILES | zone of inhibition at 2000 µg/mL [1] [mm] | zone of inhibition at 2000 µg/mL [2] [mm] | zone of inhibition at 2000 µg/mL [3] [mm] | zone of inhibition at 2000 µg/mL [4] [mm]
CC(=O)c1nnc2c(C(=O)Nc3sc4c(c3C(N)=O)CCCC4)c(Nc3ccccc3)nn2c1C | 12 | 18 |  | 
Cc1cc(C)n2nc(Nc3ccccc3)c(C(=O)Nc3sc4c(c3C(N)=O)CCCC4)c2n1 | 17 | 15 | 15 | 13
NC(=O)c1c(NC(=O)c2c(Nc3ccccc3)nn3c4c(cnc23)CCc2ccccc2-4)sc2c1CCCC2 | 17 |  | 15 | 17
Cc1ccc(N/N=C2/C(=O)S/C(=C(\C#N)C(=O)Nc3sc4c(c3C(N)=O)CCCC4)N2c2ccccc2)cc1 | 19 | 18 | 22 | 16
Cc1nn(-c2ccccc2)c2c1cnc1c(C(=O)Nc3sc4c(c3C(N)=O)CCCC4)c(Nc3ccccc3)nn12 | 18 | 16 | 16 | 14
NC(=O)c1c(NC(=O)c2cn[nH]c2N)sc2c1CCCC2 | 20 | 16 | 17 | 12
Cc1ccc(C)n1-c1[nH]nc(Nc2ccccc2)c1C(=O)Nc1sc2c(c1C(N)=O)CCCC2 | 22 | 18 | 18 | 14
NC(=O)c1c(NC(=O)c2c(Nc3ccccc3)nn3c(-c4ccccc4)ccnc23)sc2c1CCCC2 | 19 | 15 | 15 | 19
COc1ccc(/C=c2\c(=O)s/c(=C(\C#N)C(=O)Nc3sc4c(c3C(N)=O)CCCC4)n2-c2ccccc2)cc1 | 23 | 13 | 20 | 15
Cc1cc(C)c2c(n1)nn1c(N)c(C(=O)Nc3sc4c(c3C(N)=O)CCCC4)nnc21 | 18 | 13 | 16 | 13
NC(=O)c1c(NC(=O)c2c(Nc3ccccc3)n[nH]c2N)sc2c1CCCC2 | 22 |  | 24 | 14
N#Cc1nnc2c(C(=O)Nc3sc4c(c3C(N)=O)CCCC4)c(Nc3ccccc3)nn2c1N | 18 | 16 | 16 | 
N#C/C(C(=O)Nc1sc2c(c1C(N)=O)CCCC2)=C1\SC(=O)CN1c1ccccc1 | 19 | 12 | 21 | 16
CC1(C)S[C@@H]2[C@H](NC(=O)[C@H](N)c3ccccc3)C(=O)N2[C@H]1C(=O)O [AMPICILLIN] | 20 | 15 | 17 | 17
